# CHOP inhibitor = blocks CHOP induction under ER stress | inhibition, % at 10 µM | 220,000 tested, 3.8% active | CHO-K1 CHOP-promoter luciferase, tunicamycin-induced, 15-18 h;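 active = compounds that reduced the stress-induced luciferase reporter signal by more than about 70% of percent inhibition, limit read from the data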
# XBP1 UPR activ = adaptive UPR (XBP1) activation. CHO-XBP1 luciferase reporter, IRE1-XBP1 UPR activation, luminescence; percent of tunicamycin response, DMSO as zero. activation, % at 20 µM. 330,000 tested, 0.33% active. AID 463104;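 active = versus positive control, 20 µM dose yields 30% or more activation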
#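 Test system: CHO-XBP1 luciferase reporter cells | Buffer or medium: Serum-containing F12 medium, 10% FBS | Schedule: 6 h compound exposure at 37 °C, 5% CO2 | Detection: Steady-Glo luciferase glow luminescence, 10 min after reagent addition | Read-out basis: Activation, % of tunicamycin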
# Tb MetRS inh = blocks T. brucei methionyl-tRNA synthetase activity; inhibition, % at 11.9 µM; 360,000 tested, 0.4% active; purified T. brucei MetRS, ATP depletion, Kinase-Glo luminescence; AID 624268;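 active = inhibition above a per-plate cutoff of the control wells' mean inhibition plus 3 SD, cut at about 5.5% in these data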
#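 Measured by: Kinase-Glo luciferase luminescence reporting remaining unconsumed ATP. Material: purified T. brucei MetRS enzyme. Doses: 11.9 µM compound single dose, 0.9% DMSO. Medium: HEPES buffer containing pyrophosphatase, BSA, spermine, DTT. Times: 15 min preincubation, 2 h reaction, all 25 °C. Reagent: methionine, ATP and bulk E. coli tRNA.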
# V-ATPase pHluor = regulators of yeast V-ATPase proton transport; S. cerevisiae, pHLuorin cytosolic pH fluorescence; AID 504577; response, % at 10 µM; 350,000 tested, 0.37% active; in the data active = response mostly above about 7.3%, no sharp cut-off; inactive = mostly below about 5.4%; also: actives read high
# UPR CHOP act = apoptotic UPR (CHOP) activation | activation, % at 10 µM | CHO-CHOP luciferase reporter, luminescence; percent of tunicamycin response over DMSO baseline | 330,000 tested, 0.34% active;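 active = at 10 µM dose, activation of 40% or more, normalized to positive control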
#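 Test system: CHO-CHOP cells, stable luciferase reporter of PERK-eIF2a-CHOP signalling | Quantity: 500 CHO-CHOP cells per well | Buffer or medium: F12 plus 10% serum | Compound dosing: 10 µM single point, 0.5% DMSO | Schedule: 6 h compound treatment, 37 °C | Signal: Luciferase luminescence | Control set: Tunicamycin high control, DMSO low control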
# Hits are given with their value; - = inactive; . = no result given. The entries come from a sample that favours hits as a whole.
SMILES,CHOP inhibitor,XBP1 UPR activ,Tb MetRS inh,V-ATPase pHluor,UPR CHOP act
Cc1ccc([C@@H]2C[C@H]3[C@@H](CN2S(=O)(=O)c2ccc(C)cc2)C(=O)C[C@@H](c2ccccc2)N3S(=O)(=O)c2ccc(C)cc2)cc1,.,.,-,-,.
COc1ccc(Br)cc1CNC(=O)CCc1nc(-c2ccc(C)cc2)no1,76,-,-,-,-
COc1ccc(CN(C(=O)CSc2nnc(-c3ccccc3C)o2)c2ccc(F)cc2)cc1,-,-,-,-,-
Cc1ccc(N(CC(=O)NC2CCCCC2)C(=O)Cn2nnc(-c3ccc(C)o3)n2)cc1,-,-,-,13.0,-
c1ccc(-c2nc(NCc3cccnc3)c3ccccc3n2)cc1,-,-,-,-,-
CCn1c(=O)cc(C(=O)OC)sc1=Nc1ccc(F)c(F)c1,96,-,-,-,-
CCOc1ccc2nc(N3C(=O)/C(=C/c4ccc(Cl)cc4)NC3=S)sc2c1,104.6,.,-,-,.
COc1ccc2[nH]c(=O)c(CNc3cccc(C)c3)cc2c1,72.9,-,-,-,-
Cc1cccc(C)c1C(O)c1ncc(-c2ccc(F)cc2)[nH]1 (stereo not drawn),.,.,-,.,.
CCC(=O)NNC(=S)NC(=O)c1ccc(C)cc1,-,-,-,-,-
CC(=O)Nc1ccc(-c2ccnc3c2CC(C)(C(=O)Nc2ccc4c(c2)OCO4)O3)cc1 (stereo not drawn),.,.,-,.,.
Cc1cccc(CS(=O)(=O)c2ncc(Cl)c(C(=O)NCc3ccccc3)n2)c1,.,-,-,-,84
CCC(=O)NC1=C(Cl)C(=O)C(NC(=O)CC)=C(Cl)C1=O,87,-,-,-,-
Cc1noc(C)c1CSCC(=O)Nc1nc2ccc(F)cc2s1,.,-,-,-,-
O=[N+]([O-])c1cc([N+](=O)[O-])c2n[nH]c(-c3ccccc3)c2c1,72,-,-,-,-
CC(C)(C)NC(=O)C(c1ccco1)N(C(=O)Cn1nnc(-c2ccc(F)cc2)n1)c1ccccc1F (stereo not drawn),83.6,-,-,-,-
O=C(NCc1cccnc1)C(=O)NCC1OCCCN1S(=O)(=O)c1cc(F)ccc1F (stereo not drawn),.,.,-,-,.
Cc1cc(C)cc(NC(=O)Cn2cc3c(n2)CCCCC3)c1,-,-,.,.,-
O=C1N=C2SCCN2/C1=C\c1ccccc1Cl,-,-,-,-,-
O=c1c2sc3nc(N4CCOCC4)c4c(c3c2ncn1C(c1ccccc1)c1ccccc1)CCCC4,.,.,-,-,.
N#Cc1c(NC(=S)NC(=O)c2ccccc2)sc2c1CCCC2,-,-,-,-,-
CC1C(=O)CC(c2ccccc2)N(C)C1c1ccccc1 (stereo not drawn),78.8,-,-,-,-
CC1CCc2c(sc(NC(=S)NC(=O)c3ccccc3)c2C#N)C1 (stereo not drawn),71,-,-,-,-
Cc1cc(C(=O)N/N=C/c2ccco2)n[nH]1,-,-,-,-,-
O=C(/C=C/c1ccco1)Nc1ccc(-c2nc3ccccc3[nH]2)cc1,95.6,.,-,-,.
SMILES,CHOP inhibitor,XBP1 UPR activ,Tb MetRS inh,V-ATPase pHluor,UPR CHOP act
Cc1ccc(NC(=O)CSc2nnc3c(n2)[nH]c2ccccc23)cc1,.,-,-,-,-
Cc1[nH]n(-c2ccc(F)cc2)c(=O)c1/C=N/c1sc2c(c1C#N)CCCC2,90,-,-,-,-
Cc1cc(/C=C2\C(=N)N3C(SCc4ccccc4)=NSC3=NC2=O)c(C)n1Cc1ccccc1,88,-,-,-,-
OCCNCC12CC3CC(CC(C3)C1)C2,-,-,-,-,-
COc1cccc(C2c3c(-c4cc(Cl)c(C)cc4O)n[nH]c3C(=O)N2Cc2cccnc2)c1 (stereo not drawn),75,-,-,-,-
Cc1ccc(NC(=O)CCC(=O)N/N=C/C=C/c2ccccc2)cc1,-,-,-,-,-
C[C@@H]1CC=C[C@H]2[C@H]1C(=O)N(Cc1ccccc1)[C@H]2c1ccc(F)c(Br)c1,76.4,.,.,.,.
CC(C)(C)c1ccc(-c2noc(CCC(=O)NCc3ccco3)n2)cc1,85,-,-,-,-
COC(=O)c1c(NC(=O)c2c(-c3ccccc3Cl)noc2C)sc2c1CCC2,81,-,-,-,-
CC1Cc2ccccc2N1CC(=O)NCc1ccccc1Cl (stereo not drawn),-,-,-,-,-
CCC(CC)C(=O)N1N=C(c2ccc(NS(C)(=O)=O)cc2)CC1c1ccc(C)cc1 (stereo not drawn),-,-,-,-,-
O=c1oc(Cl)c(Cl)c2ccccc12,-,-,-,-,88
CS(=O)(=O)N(CC(=O)Nc1ccccc1Sc1ccccc1)c1cccc(Br)c1,77,-,-,-,-
O=C(Nc1ccc(S(=O)(=O)N2CCOCC2)cc1)c1c(F)cccc1F,.,-,-,-,-
Cc1cccc(C)c1NC(=O)C(=O)NCc1ccccn1,-,-,-,-,-
O=C(Nc1ccc(F)cc1)C(c1ccnc2ccccc12)N1CCN(c2cccc(C(F)(F)F)n2)CC1 (stereo not drawn),.,.,-,.,.
O=C(OCC(=O)N1CCCC1=O)c1ccc(O)cc1O,.,-,-,-,-
CN(C(=O)COC(=O)CNC(=O)c1sc2ccccc2c1Cl)c1ccccc1,-,-,-,-,-
Cc1ccc(NC(=O)CSc2nnc(-c3ccccc3C)o2)cc1C,70,-,-,-,-
CC(C)C(NC(=O)c1ccccc1F)C(=O)NCc1ccccc1 (stereo not drawn),.,-,-,-,-
CCCC(=O)Nc1ccc2c(c1)C(=O)N(C)C[C@@H](OC)[C@H](C)CN(Cc1ccc(-c3ccccn3)cc1)[C@@H](C)CO2,.,.,-,.,.
COC(=O)c1sccc1NC(=O)c1ccc(Br)o1,88,-,-,-,-
Fc1ccc(-n2cc(-c3ccccc3)c3c(N4CCOCC4)ncnc32)cc1,70.1,-,-,-,-
Cc1ccc2c(c1)N=C(c1ccc(Cl)cc1)CO2,71,-,-,-,-
FC(F)(F)c1ccc(N2CCN(c3cc(-c4ccccc4)nc4ncnn34)CC2)nc1,74,-,-,-,-
SMILES,CHOP inhibitor,XBP1 UPR activ,Tb MetRS inh,V-ATPase pHluor,UPR CHOP act
C=CCNC(=S)NNc1nc(N2CCCC2)nc(N2CCCC2)n1,.,-,-,-,-
CCN1C=C(C(=O)c2ccccc2)C(=O)CC1,.,.,-,-,.
COc1cc(/C=C/C(=O)c2ccc(NS(=O)(=O)c3ccc(C)cc3)cc2)ccc1OC(F)F,-,-,-,-,-
COC(=O)[C@]12CCCCC=C1N(Cc1ccc(Cl)cc1Cl)C(=O)[C@H](CC(=O)N1CCSCC1)C2,.,.,-,.,.
COCCNC(=O)/C(C#N)=c1\s/c(=C\c2ccccc2OC(F)F)c(=O)n1Cc1ccccc1,95,-,.,.,-
O=C(O)c1ccc(Cn2cc(/C=C\[N+](=O)[O-])c3ccccc32)o1,.,-,-,-,-
COc1ccc(/C=N/Nc2nccnc2Cl)cc1,72,-,-,-,-
Cc1ccc(S(=O)(=O)c2nc(Nc3ccccc3)sc2Cl)cc1,73,.,-,-,.

# Source: PubChem
